Here are results for 15 compounds from ChEMBL document CHEMBL1138748, “A prodrug approach toward the development of water soluble fluoroquinolones and structure--activity relationships of quinoline-3-carboxylic acids” (2004).

What all share (format): functional
The test system of experiment [1] is Staphylococcus aureus. The experiment in a line: Antibacterial activity against Staphylococcus aureus strain 29213. In a few lines:
(§1)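 Broth microdilution MIC run to NCCLS standards: serial 2-fold dilutions in cation-adjusted Mueller–Hinton broth, inoculum ~5 × 10^5 CFU/mL, incubated 35 °C for 18–24 h. Trays were read by eye, and the MIC was taken as the lowest concentration giving complete growth inhibition (no visible turbidity).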

The test system of experiment [2] is Staphylococcus aureus. Briefly: Antibacterial activity against Staphylococcus aureus strain St au 33591 MRSA. In a few lines:
as §1

Experiment [3] concerns Enterococcus faecalis. The experiment in a line: Antibacterial activity against Enterococcus faecalis strain 29212. Summed up: as §1
Experiment [4] deals with Escherichia coli. Briefly: Antibacterial activity against Escherichia coli strain 25922. Summed up:
as §1

The subject of experiment [5] is Pseudomonas aeruginosa. The experiment in a line: Antibacterial activity against Pseudomonas aeruginosa strain 27853. Summed up:
as §1

For experiment [6], the system named is Staphylococcus aureus. The experiment in a line: Antibacterial activity against Staphylococcus aureus strain St au 29213. Summed up: as §1
Experiment [7] concerns Escherichia coli. The experiment in a line: Antibacterial activity against Escherichia coli. In a few lines: as §1
Experiment [8] relates to Staphylococcus aureus. Briefly: Antibacterial activity against methicillin susceptible Staphylococcus aureus. Summed up:
(§2)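 Broth microdilution per NCCLS standards: serial 2-fold dilutions in cation-adjusted Mueller–Hinton broth, inoculum ~5 × 10^5 CFU/mL, 35 °C for 18–24 h, visual read; MIC = lowest concentration giving complete growth inhibition (no visible turbidity). Reference strains, e.g. S. aureus 29213 (susceptible) and 33591 (MRSA).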

For experiment [9], the system named is Enterococcus faecalis. The experiment in a line: Antibacterial activity against Enterococcus faecalis. In a few lines:
as §1

The subject of experiment [10] is Pseudomonas aeruginosa. The experiment in a line: Antibacterial activity against Pseudomonas aeruginosa. Summed up:
as §1

Experiment [11] relates to Staphylococcus aureus. The experiment in a line: Antibacterial activity against methicillin resistant Staphylococcus aureus. Summed up: as §2

Converted amounts (≈) assume the structure as drawn.

The term MIC denotes the least concentration at which growth counts as inhibited. For the compound `O=C(O)c1cn(-c2ccc(O)cc2)c2cc(N3CCNCC3)c(F)cc2c1=O`, the MIC in the experiment with Staphylococcus aureus [1] is 0.78 µg/mL (≈ 2.03 µM); with Staphylococcus aureus [2], 0.4 µg/mL (≈ 1.04 µM); against Enterococcus faecalis [3], 6.25 µg/mL (≈ 16.3 µM); in the experiment on Escherichia coli [4], 0.4 µg/mL (≈ 1.04 µM); with Pseudomonas aeruginosa [5] it was 1.56 µg/mL (≈ 4.07 µM).

With `O=C(O)c1cn(-c2ccc(O)cc2)c2nc(N3CC4CCCNC4C3)c(F)cc2c1=O` (stereo not drawn), the MIC with Staphylococcus aureus [2] was 0.4 µg/mL (≈ 0.942 µM); against Enterococcus faecalis [3], 3.13 µg/mL (≈ 7.37 µM); against Staphylococcus aureus [6], 0.4 µg/mL (≈ 0.942 µM); in the experiment with Escherichia coli [4] it was 1.56 µg/mL (≈ 3.68 µM); in the experiment on Pseudomonas aeruginosa [5], 1.56 µg/mL (≈ 3.68 µM).

On to `C[C@H]1CN(c2nc3c(cc2F)c(=O)c(C(=O)O)cn3-c2ccc(O)cc2)C[C@H]1N`, for which the minimum inhibitory concentration (MIC) turned out to be 0.4 µg/mL (≈ 1 µM) in the experiment on Staphylococcus aureus [2]; 1.56 µg/mL (≈ 3.92 µM) with Enterococcus faecalis [3]; 0.4 µg/mL (≈ 1 µM) in the experiment on Staphylococcus aureus [6]; 0.4 µg/mL (≈ 1 µM) against Escherichia coli [4]; 0.78 µg/mL (≈ 1.96 µM) in the experiment with Pseudomonas aeruginosa [5].

With `NCC1CCN(c2nc3c(cc2F)c(=O)c(C(=O)O)cn3-c2ccc(O)cc2)C1` (stereo not drawn), the MIC in the experiment with Staphylococcus aureus [2] was 1.56 µg/mL (≈ 3.92 µM); in the experiment on Enterococcus faecalis [3] it was 3.13 µg/mL (≈ 7.86 µM); in the experiment on Staphylococcus aureus [6], 0.4 µg/mL (≈ 1 µM); with Escherichia coli [4], 3.13 µg/mL (≈ 7.86 µM); in the experiment with Pseudomonas aeruginosa [5], 6.25 µg/mL (≈ 15.7 µM).

Regarding `C[C@H](N)[C@@H]1CCN(c2nc3c(cc2F)c(=O)c(C(=O)O)cn3-c2ccc(O)cc2)C1`, the MIC against Staphylococcus aureus [2] was determined as 1.56 µg/mL (≈ 3.78 µM); in the experiment with Enterococcus faecalis [3], 6.25 µg/mL (≈ 15.2 µM); against Staphylococcus aureus [6], 1.56 µg/mL (≈ 3.78 µM); against Escherichia coli [4], 1.56 µg/mL (≈ 3.78 µM); in the experiment on Pseudomonas aeruginosa [5] it was 12.5 µg/mL (≈ 30.3 µM).

Consider `C[C@@H](N)[C@H]1CCN(c2nc3c(cc2F)c(=O)c(C(=O)O)cn3-c2ccc(O)cc2)C1`, for which the MIC worked out at 1.56 µg/mL (≈ 3.78 µM) with Staphylococcus aureus [2]; 12.5 µg/mL (≈ 30.3 µM) with Enterococcus faecalis [3]; 1.56 µg/mL (≈ 3.78 µM) with Staphylococcus aureus [6]; 6.25 µg/mL (≈ 15.2 µM) in the experiment on Escherichia coli [4]; 12.5 µg/mL (≈ 30.3 µM) in the experiment on Pseudomonas aeruginosa [5].

In the case of `N[C@H]1CN(c2nc3c(cc2F)c(=O)c(C(=O)O)cn3-c2ccc(O)cc2)CC12CC2`, the MIC against Staphylococcus aureus [2] amounted to 0.4 µg/mL (≈ 0.975 µM); against Enterococcus faecalis [3] it was 0.78 µg/mL (≈ 1.9 µM); with Staphylococcus aureus [6] it was 0.2 µg/mL (≈ 0.487 µM); in the experiment on Escherichia coli [4], 0.2 µg/mL (≈ 0.487 µM); against Pseudomonas aeruginosa [5], 0.78 µg/mL (≈ 1.9 µM).

On to `CN1CCC2CN(c3nc4c(cc3F)c(=O)c(C(=O)O)cn4-c3ccc(O)cc3)CC21` (stereo not drawn), for which the MIC was determined as 0.2 µg/mL (≈ 0.471 µM) with Staphylococcus aureus [2]; 1.56 µg/mL (≈ 3.68 µM) in the experiment on Enterococcus faecalis [3]; 0.2 µg/mL (≈ 0.471 µM) in the experiment on Staphylococcus aureus [6]; 0.1 µg/mL (≈ 0.236 µM) in the experiment on Escherichia coli [4]; 6.25 µg/mL (≈ 14.7 µM) against Pseudomonas aeruginosa [5].

As to `N[C@@H]1CN(c2nc3c(cc2F)c(=O)c(C(=O)O)cn3-c2ccc(O)cc2)CC12CC2`, the MIC in the experiment on Staphylococcus aureus [2] came to 1.56 µg/mL (≈ 3.8 µM); in the experiment with Enterococcus faecalis [3], 25 µg/mL (≈ 60.9 µM); in the experiment with Staphylococcus aureus [6], 1.56 µg/mL (≈ 3.8 µM); against Escherichia coli [4] it was 1.56 µg/mL (≈ 3.8 µM); against Pseudomonas aeruginosa [5] it was 3.13 µg/mL (≈ 7.63 µM).

`CN1CCN(c2cc3c(cc2F)c(=O)c(C(=O)O)cn3-c2ccc(O)cc2)CC1`: the MIC amounted to 0.05 µg/mL (≈ 0.126 µM) with Escherichia coli [7]; 0.1 µg/mL (≈ 0.252 µM) with Staphylococcus aureus [8]; 0.2 µg/mL (≈ 0.503 µM) in the experiment with Staphylococcus aureus [2]; 0.78 µg/mL (≈ 1.96 µM) in the experiment with Enterococcus faecalis [9]; 0.78 µg/mL (≈ 1.96 µM) against Enterococcus faecalis [3]; 0.1 µg/mL (≈ 0.252 µM) against Staphylococcus aureus [6]. Further, the MIC was less than 0.05 µg/mL with Escherichia coli [4], 0.78 µg/mL (≈ 1.96 µM) in the experiment with Pseudomonas aeruginosa [5], 0.78 µg/mL (≈ 1.96 µM) against Pseudomonas aeruginosa [10] and 0.1 µg/mL (≈ 0.252 µM) against Staphylococcus aureus [11].

Regarding `CN1CCN(c2cc3c(cc2F)c(=O)c(C(=O)O)cn3-c2ccc(OP(=O)(O)O)cc2)CC1`, the MIC in the experiment with Escherichia coli [7] came out at 0.2 µg/mL (≈ 0.419 µM); with Staphylococcus aureus [8], 1.56 µg/mL (≈ 3.27 µM); in the experiment on Enterococcus faecalis [9], 25 µg/mL (≈ 52.4 µM); against Pseudomonas aeruginosa [10] it was 50 µg/mL (≈ 105 µM); in the experiment with Staphylococcus aureus [11], 0.78 µg/mL (≈ 1.63 µM).

`N[C@@H]1CCC[C@@H]2CN(c3nc4c(cc3F)c(=O)c(C(=O)O)cn4-c3ccc(O)cc3)C[C@@H]21`: the MIC is 0.4 µg/mL (≈ 0.912 µM) against Staphylococcus aureus [2]; 3.13 µg/mL (≈ 7.14 µM) against Enterococcus faecalis [3]; 0.4 µg/mL (≈ 0.912 µM) in the experiment on Staphylococcus aureus [6]; 3.13 µg/mL (≈ 7.14 µM) in the experiment on Escherichia coli [4]; 6.25 µg/mL (≈ 14.3 µM) against Pseudomonas aeruginosa [5].

As for `C[C@@H]1CN(c2nc3c(cc2F)c(=O)c(C(=O)O)cn3-c2ccc(O)cc2)C[C@H]1N`, the MIC in the experiment on Staphylococcus aureus [2] turned out to be 0.4 µg/mL (≈ 1 µM); against Enterococcus faecalis [3] it was 1.56 µg/mL (≈ 3.92 µM); in the experiment on Staphylococcus aureus [6], 0.4 µg/mL (≈ 1 µM); against Escherichia coli [4], 0.4 µg/mL (≈ 1 µM); in the experiment with Pseudomonas aeruginosa [5] it was 0.78 µg/mL (≈ 1.96 µM).

`C[C@H](N)[C@H]1CCN(c2nc3c(cc2F)c(=O)c(C(=O)O)cn3-c2ccc(O)cc2)C1`: the MIC against Staphylococcus aureus [2] came out at 0.78 µg/mL (≈ 1.89 µM); in the experiment with Enterococcus faecalis [3] it was 3.13 µg/mL (≈ 7.59 µM); with Staphylococcus aureus [6] it was 0.78 µg/mL (≈ 1.89 µM); with Escherichia coli [4], 3.13 µg/mL (≈ 7.59 µM); in the experiment on Pseudomonas aeruginosa [5] it was 3.13 µg/mL (≈ 7.59 µM).

On to `O=C(O)c1cn(C2CC2)c2cc(N3CCNCC3)c(F)cc2c1=O` [CIPROFLOXACIN], for which the MIC came out at 0.25 µg/mL (≈ 0.754 µM) against Staphylococcus aureus [8], 1 µg/mL (≈ 3.02 µM) with Enterococcus faecalis [9] and 0.5 µg/mL (≈ 1.51 µM) in the experiment with Staphylococcus aureus [11].
